Measured values published in ChEMBL document CHEMBL4706593, “Induced protein degradation of histone deacetylases 3 (HDAC3) by proteolysis targeting chimera (PROTAC)” (Eur J Med Chem, 2020).
Activity calls are given as the source filed them. The rule behind the calls is not given here.

Key:
Histone deacetylase 1 = Histone deacetylase 1 (Homo sapiens, UniProt Q13547); test: Inhibition of recombinant human C-terminal His/FLAG-tagged HDAC1 (1 to 482 residues) expressed in Sf9 insect cells using Boc-Lys(epsilon-Ac)-AMC as substrate measured after 90 mins by fluorescence assay
[1] = Cytotoxicity against mouse RAW264.7 cells assessed as cell survival up to 10 uM measured after 24 hrs by MTS assay relative to control; assay type: cell-based; conditions: read-out: Survival
Outline: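 RAW264.7 macrophages (ATCC, passage 5–16) grown in DMEM GlutaMAX with 10% heated FBS at 37 °C, 5% CO2. Cells seeded at 25,000 cells/cm2 and treated the next day in fresh medium with compound up to 10 μM for 24 h at 37 °C. CellTiter 96 AQueous One (MTS) reagent added for 2 h at 37 °C in the dark, absorbance read at 490 nm, expressed as % of control.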

Histone deacetylase 2 = Histone deacetylase 2 (Homo sapiens, UniProt Q92769); test: Inhibition of recombinant human full-length C-terminal FLAG-tagged HDAC2 expressed in baculovirus infected Sf9 insect cells using Boc-Lys(epsilon-Ac)-AMC as substrate measured after 90 mins by fluorescence assay
[2] = molecular target: T1, Protein cereblon/Histone deacetylase 2 (Mus musculus) (UniProt P70288+Q8C7D2); test: Protac activity at CRBN/HDAC2 in mouse RAW264.7 cells assessed as induction of HDAC2 degradation at 10 uM by Western blot analysis; assay type: cell-based
Outline: (§1)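 RAW264.7 macrophages treated at 10 µM. Cells lysed in ice-cold HEPES/MgCl2/EDTA/0.5% Triton X-100 with protease inhibitors, protein by BCA, 4–12% Bis-Tris SDS-PAGE, PVDF transfer. Probed with HDAC1, HDAC2 or HDAC3 antibodies (1:2000) and β-actin, then HRP secondary and chemiluminescence. Bands quantified by densitometry as fold of untreated control, mean ± SD of 2 independent experiments.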

[3] = molecular target: T2, Protein cereblon/Histone deacetylase 1 (Mus musculus) (UniProt O09106+Q8C7D2); test: Protac activity at CRBN/HDAC1 in mouse RAW264.7 cells assessed as induction of HDAC1 degradation at 10 uM by Western blot analysis; assay type: cell-based; outline: as §1
[4] = molecular target: Histone deacetylase 3/Nuclear receptor corepressor 2 (HDAC3/NCoR2) (Homo sapiens, UniProt O15379); test: Inhibition of human recombinant C-terminal His-tagged HDAC3 (1 to 428 residues)/N-terminal GST-tagged NCOR2 (395 to 489 residues) expressed in baculovirus infected Sf9 insect cells using Boc-Lys(epsilon-Ac)-AMC as substrate measured after 90 mins by fluorescence assay
Outline: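 Incubated with inhibitor dilutions (in 10% DMSO/buffer) and Boc-Lys(ε-Ac)-AMC, 90 min at 37 °C. Stopped with trypsin plus 200 µM vorinostat, 30 min at 37 °C.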

[5] = molecular target: T3, Protein cereblon/Histone deacetylase 3 (Mus musculus) (UniProt O88895+Q8C7D2); test: Protac activity at CRBN/HDAC3 in mouse RAW264.7 cells assessed as induction of HDAC3 degradation at 10 uM by Western blot analysis; assay type: cell-based; outline: as §1
[6] = molecular target: T3, Protein cereblon/Histone deacetylase 3 (Mus musculus); test: Protac activity at CRBN/HDAC3 in mouse RAW264.7 cells assessed as induction of HDAC3 degradation at 10 uM measured after 24 hrs in presence of proteasome inhibitor bortezomib by Western blot analysis; assay type: cell-based
Outline: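 RAW264.7 macrophages treated 24h with bortezomib, the PROTAC, or both together. HDAC3 measured by western blot, quantified as fold of untreated control, mean ± SD of 2 independent experiments.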

[7] = molecular target: T3, Protein cereblon/Histone deacetylase 3 (Mus musculus); test: Protac activity at CRBN/HDAC3 in mouse RAW264.7 cells assessed as induction of HDAC3 degradation at 10 uM measured after 24 hrs in presence of CRBN ligand pomalidomide by Western blot analysis; assay type: cell-based
Outline: (§2)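 RAW264.7 cells pre-treated 1h with pomalidomide or CI994 (competitor), then the PROTAC added for 24h combined treatment. Control cells received competitor alone for 25h. HDAC3 measured by western blot, quantified as fold of untreated control, mean ± SD of 2 independent experiments.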

[8] = molecular target: T1, Protein cereblon/Histone deacetylase 2 (Mus musculus); test: Protac activity at CRBN/HDAC2 in mouse RAW264.7 cells assessed as induction of HDAC2 degradation at 0.01 to 10 uM measured after 24 hrs by Western blot analysis; assay type: cell-based; conditions: dose 0.01-10 µM
Outline: (§3)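 RAW264.7 cells treated across 0.001–30 µM. Lysates blotted as standard, but membranes blocked in Odyssey buffer and probed with IRDye 680RD anti-mouse and 800CW anti-rabbit secondaries (1:10000). Bands imaged on a fluorescence scanner and quantified to derive DC50 (50% degradation concentration), expressed as percentage of untreated control, mean ± SD of 2–3 independent experiments.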

RAW264.7 [9] = test: Effect on LPS/IFNgamma-induced IL-10 mRNA expression in mouse RAW264.7 cells at 1 uM incubated for 20 hrs followed by LPS/IFNgamma stimulation and measured after 4 hrs by RT-qPCR analysis; assay type: functional, cell-based; conditions: time 24.0 hrs
Outline: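 RAW264.7 macrophages treated for 24h, with LPS/IFNγ stimulation during the final 4h. Vehicle cells received a proportional DMSO dilution. Total RNA isolated from DPBS-washed cells and IL-10 transcription measured by RT-qPCR. Mean ± SD of 2–3 independent experiments.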

[10] = molecular target: T3, Protein cereblon/Histone deacetylase 3 (Mus musculus); test: Protac activity at CRBN/HDAC3 in mouse RAW264.7 cells assessed as induction of HDAC3 degradation at 10 uM measured after 24 hrs in presence of HDAC ligand CI994 by Western blot analysis; assay type: cell-based; outline: as §2
[11] = molecular target: T3, Protein cereblon/Histone deacetylase 3 (Mus musculus); test: Protac activity at CRBN/HDAC3 in mouse RAW264.7 cells assessed as induction of HDAC3 degradation at 10 uM measured after 6 to 48 hrs by Western blot analysis; assay type: cell-based; conditions: time 6-48 hrs
Outline: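 RAW264.7 macrophages treated for the indicated times. HDAC3 level measured by western blot against β-actin. Bands quantified as fold of untreated control, mean ± SD of 2 independent experiments.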

[12] = molecular target: T3, Protein cereblon/Histone deacetylase 3 (Mus musculus); test: Protac activity at CRBN/HDAC3 in mouse RAW264.7 cells assessed as increase of H3K27 acetylation at 10 uM measured after 24 hrs by Western blot analysis; assay type: cell-based
Outline: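 RAW264.7 macrophages treated for 24h. H3K27 acetylation measured by western blot with acH3K27 antibody (1:1000), HRP detection. Bands quantified as fold of untreated control, mean ± SD of 2 independent experiments.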

[13] = molecular target: T4, Protein cereblon/Histone deacetylase 3 (Mus musculus, UniProt O88895+Q8C7D2); test: Protac activity at CRBN/HDAC3 in mouse RAW264.7 cells assessed as induction of HDAC3 degradation measured after 24 hrs by Western blot analysis; assay type: cell-based; outline: as §3
T4 sequence (O88895 whole entry): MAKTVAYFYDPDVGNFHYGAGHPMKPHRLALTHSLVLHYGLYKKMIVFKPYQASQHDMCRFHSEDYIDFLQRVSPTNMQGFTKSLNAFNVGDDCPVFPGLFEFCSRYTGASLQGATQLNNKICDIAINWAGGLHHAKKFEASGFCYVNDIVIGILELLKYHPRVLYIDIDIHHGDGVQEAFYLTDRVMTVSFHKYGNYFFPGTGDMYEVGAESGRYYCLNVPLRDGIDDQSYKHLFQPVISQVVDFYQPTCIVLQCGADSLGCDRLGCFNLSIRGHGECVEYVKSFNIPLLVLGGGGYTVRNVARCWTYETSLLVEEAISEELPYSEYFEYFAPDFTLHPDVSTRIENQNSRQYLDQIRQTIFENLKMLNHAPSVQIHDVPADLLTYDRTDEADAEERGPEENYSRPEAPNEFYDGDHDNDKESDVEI
T4 sequence (Q8C7D2 whole entry): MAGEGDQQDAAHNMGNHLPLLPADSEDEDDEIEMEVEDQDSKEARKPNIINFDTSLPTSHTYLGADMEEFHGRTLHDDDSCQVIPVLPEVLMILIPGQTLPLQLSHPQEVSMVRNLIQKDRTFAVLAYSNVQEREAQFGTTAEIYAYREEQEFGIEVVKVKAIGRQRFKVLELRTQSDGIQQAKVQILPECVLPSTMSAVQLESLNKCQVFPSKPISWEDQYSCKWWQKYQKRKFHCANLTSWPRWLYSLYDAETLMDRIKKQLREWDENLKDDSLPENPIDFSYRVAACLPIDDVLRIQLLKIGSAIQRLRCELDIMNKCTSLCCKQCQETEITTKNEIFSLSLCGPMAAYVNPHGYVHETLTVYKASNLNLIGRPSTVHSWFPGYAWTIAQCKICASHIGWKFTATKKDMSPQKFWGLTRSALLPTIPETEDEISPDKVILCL

[14] = molecular target: T2, Protein cereblon/Histone deacetylase 1 (Mus musculus); test: Protac activity at CRBN/HDAC1 in mouse RAW264.7 cells assessed as induction of HDAC1 degradation at 0.01 to 10 uM measured after 24 hrs by Western blot analysis; assay type: cell-based; conditions: dose 0.01-10 µM
[15] = Down regulation of NFkappaB p65 expression in LPS/IFNgamma-induced mouse RAW264.7 cells at 10 uM incubated for 20 hrs followed by LPS/IFNgamma stimulation and measured after 4 hrs by Western blot analysis; conditions: raw264.7, 24 h
Outline: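 RAW264.7 cells treated and NF-κB p65 protein measured by western blot with p65 antibody (1:2500), β-actin loading control, HRP secondary and chemiluminescent detection.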

[16] = molecular target: T1, Protein cereblon/Histone deacetylase 2 (Mus musculus); test: Protac activity at CRBN/HDAC2 in mouse RAW264.7 cells assessed as induction of HDAC2 degradation at 100 uM measured after 24 hrs by Western blot analysis; assay type: cell-based
Outline: (§4)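 RAW264.7 macrophages exposed to 1–100 µM for HDAC1/2/3 level assessment. Protein read by western blot: lysis, BCA, Bis-Tris SDS-PAGE, PVDF, overnight 4 °C primary antibodies (HDAC1, 2, 3 at 1:2000; β-actin 1:10000), HRP secondaries, chemiluminescence.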

[17] = molecular target: T2, Protein cereblon/Histone deacetylase 1 (Mus musculus); test: Protac activity at CRBN/HDAC1 in mouse RAW264.7 cells assessed as induction of HDAC1 degradation at 30 to 100 uM measured after 24 hrs by Western blot analysis; assay type: cell-based; conditions: dose 30-100 µM; outline: as §4
[18] = molecular target: Protein cereblon/Histone deacetylase 3 (Homo sapiens) (UniProt O15379+Q96SW2); test: Protac activity at CRBN/HDAC3 in human A549 cells assessed as induction of HDAC3 degradation up to 50 uM by Western blot analysis; assay type: cell-based; conditions: dose microM <=50
[19] = molecular target: T3, Protein cereblon/Histone deacetylase 3 (Mus musculus); test: Protac activity at CRBN/HDAC3 in mouse RAW264.7 cells assessed as induction of HDAC3 degradation at 10 to 100 uM measured after 24 hrs by Western blot analysis; assay type: cell-based; conditions: dose 10-100 µM; outline: as §4
RAW264.7 [20] = test: Cytotoxicity against mouse RAW264.7 cells assessed as reduction in cell proliferation at 3 uM measured after 24 hrs by MTS assay relative to control; assay type: cell-based; set-up: scale not given: the % may be the effect or the level left; conditions: raw264.7, 24 h
Outline: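 RAW264.7 cells (passage 5–16, DMEM GlutaMAX with 10% heated FBS, 37 °C, 5% CO2) seeded at 25,000 cells/cm2. Next day, medium swapped for fresh medium containing compound. After 24h, CellTiter 96 AQueous One (MTS) added, 2h at 37 °C in dark. Absorbance read at 490 nm and expressed as % of control.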

T1 sequence (P70288 whole entry, looked up, one chain of several): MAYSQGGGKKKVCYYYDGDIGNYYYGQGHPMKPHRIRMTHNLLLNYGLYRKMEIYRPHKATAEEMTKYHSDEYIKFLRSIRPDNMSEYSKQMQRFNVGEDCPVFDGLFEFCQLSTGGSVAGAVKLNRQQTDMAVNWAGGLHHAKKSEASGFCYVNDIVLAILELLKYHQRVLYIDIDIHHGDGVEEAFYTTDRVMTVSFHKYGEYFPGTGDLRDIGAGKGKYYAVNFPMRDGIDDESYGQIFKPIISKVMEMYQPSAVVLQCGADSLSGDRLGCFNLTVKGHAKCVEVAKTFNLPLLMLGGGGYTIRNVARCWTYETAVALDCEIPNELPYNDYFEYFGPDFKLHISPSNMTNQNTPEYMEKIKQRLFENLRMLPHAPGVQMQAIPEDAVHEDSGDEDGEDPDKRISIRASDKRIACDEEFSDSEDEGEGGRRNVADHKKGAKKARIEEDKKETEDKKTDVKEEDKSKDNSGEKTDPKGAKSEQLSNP
Chain of Histone deacetylase 3/Nuclear receptor corepressor 2 (HDAC3/NCoR2) (O15379 whole entry, the tested form may be a part): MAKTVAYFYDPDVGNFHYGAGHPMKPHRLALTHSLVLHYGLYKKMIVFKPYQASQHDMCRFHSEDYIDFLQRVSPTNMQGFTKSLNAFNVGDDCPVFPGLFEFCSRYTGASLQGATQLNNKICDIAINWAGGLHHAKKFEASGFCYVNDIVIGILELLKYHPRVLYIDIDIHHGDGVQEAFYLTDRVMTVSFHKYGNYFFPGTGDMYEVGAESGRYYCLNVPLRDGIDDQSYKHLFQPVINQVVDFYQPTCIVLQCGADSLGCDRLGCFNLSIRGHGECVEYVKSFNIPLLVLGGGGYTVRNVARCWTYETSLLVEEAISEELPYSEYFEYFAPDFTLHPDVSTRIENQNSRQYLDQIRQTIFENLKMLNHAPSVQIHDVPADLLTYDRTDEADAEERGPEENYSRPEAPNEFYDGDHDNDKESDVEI
Chain of Histone deacetylase 3/Nuclear receptor corepressor 2 (HDAC3/NCoR2) (Q9Y618 whole entry, further chain, the tested form may be a part): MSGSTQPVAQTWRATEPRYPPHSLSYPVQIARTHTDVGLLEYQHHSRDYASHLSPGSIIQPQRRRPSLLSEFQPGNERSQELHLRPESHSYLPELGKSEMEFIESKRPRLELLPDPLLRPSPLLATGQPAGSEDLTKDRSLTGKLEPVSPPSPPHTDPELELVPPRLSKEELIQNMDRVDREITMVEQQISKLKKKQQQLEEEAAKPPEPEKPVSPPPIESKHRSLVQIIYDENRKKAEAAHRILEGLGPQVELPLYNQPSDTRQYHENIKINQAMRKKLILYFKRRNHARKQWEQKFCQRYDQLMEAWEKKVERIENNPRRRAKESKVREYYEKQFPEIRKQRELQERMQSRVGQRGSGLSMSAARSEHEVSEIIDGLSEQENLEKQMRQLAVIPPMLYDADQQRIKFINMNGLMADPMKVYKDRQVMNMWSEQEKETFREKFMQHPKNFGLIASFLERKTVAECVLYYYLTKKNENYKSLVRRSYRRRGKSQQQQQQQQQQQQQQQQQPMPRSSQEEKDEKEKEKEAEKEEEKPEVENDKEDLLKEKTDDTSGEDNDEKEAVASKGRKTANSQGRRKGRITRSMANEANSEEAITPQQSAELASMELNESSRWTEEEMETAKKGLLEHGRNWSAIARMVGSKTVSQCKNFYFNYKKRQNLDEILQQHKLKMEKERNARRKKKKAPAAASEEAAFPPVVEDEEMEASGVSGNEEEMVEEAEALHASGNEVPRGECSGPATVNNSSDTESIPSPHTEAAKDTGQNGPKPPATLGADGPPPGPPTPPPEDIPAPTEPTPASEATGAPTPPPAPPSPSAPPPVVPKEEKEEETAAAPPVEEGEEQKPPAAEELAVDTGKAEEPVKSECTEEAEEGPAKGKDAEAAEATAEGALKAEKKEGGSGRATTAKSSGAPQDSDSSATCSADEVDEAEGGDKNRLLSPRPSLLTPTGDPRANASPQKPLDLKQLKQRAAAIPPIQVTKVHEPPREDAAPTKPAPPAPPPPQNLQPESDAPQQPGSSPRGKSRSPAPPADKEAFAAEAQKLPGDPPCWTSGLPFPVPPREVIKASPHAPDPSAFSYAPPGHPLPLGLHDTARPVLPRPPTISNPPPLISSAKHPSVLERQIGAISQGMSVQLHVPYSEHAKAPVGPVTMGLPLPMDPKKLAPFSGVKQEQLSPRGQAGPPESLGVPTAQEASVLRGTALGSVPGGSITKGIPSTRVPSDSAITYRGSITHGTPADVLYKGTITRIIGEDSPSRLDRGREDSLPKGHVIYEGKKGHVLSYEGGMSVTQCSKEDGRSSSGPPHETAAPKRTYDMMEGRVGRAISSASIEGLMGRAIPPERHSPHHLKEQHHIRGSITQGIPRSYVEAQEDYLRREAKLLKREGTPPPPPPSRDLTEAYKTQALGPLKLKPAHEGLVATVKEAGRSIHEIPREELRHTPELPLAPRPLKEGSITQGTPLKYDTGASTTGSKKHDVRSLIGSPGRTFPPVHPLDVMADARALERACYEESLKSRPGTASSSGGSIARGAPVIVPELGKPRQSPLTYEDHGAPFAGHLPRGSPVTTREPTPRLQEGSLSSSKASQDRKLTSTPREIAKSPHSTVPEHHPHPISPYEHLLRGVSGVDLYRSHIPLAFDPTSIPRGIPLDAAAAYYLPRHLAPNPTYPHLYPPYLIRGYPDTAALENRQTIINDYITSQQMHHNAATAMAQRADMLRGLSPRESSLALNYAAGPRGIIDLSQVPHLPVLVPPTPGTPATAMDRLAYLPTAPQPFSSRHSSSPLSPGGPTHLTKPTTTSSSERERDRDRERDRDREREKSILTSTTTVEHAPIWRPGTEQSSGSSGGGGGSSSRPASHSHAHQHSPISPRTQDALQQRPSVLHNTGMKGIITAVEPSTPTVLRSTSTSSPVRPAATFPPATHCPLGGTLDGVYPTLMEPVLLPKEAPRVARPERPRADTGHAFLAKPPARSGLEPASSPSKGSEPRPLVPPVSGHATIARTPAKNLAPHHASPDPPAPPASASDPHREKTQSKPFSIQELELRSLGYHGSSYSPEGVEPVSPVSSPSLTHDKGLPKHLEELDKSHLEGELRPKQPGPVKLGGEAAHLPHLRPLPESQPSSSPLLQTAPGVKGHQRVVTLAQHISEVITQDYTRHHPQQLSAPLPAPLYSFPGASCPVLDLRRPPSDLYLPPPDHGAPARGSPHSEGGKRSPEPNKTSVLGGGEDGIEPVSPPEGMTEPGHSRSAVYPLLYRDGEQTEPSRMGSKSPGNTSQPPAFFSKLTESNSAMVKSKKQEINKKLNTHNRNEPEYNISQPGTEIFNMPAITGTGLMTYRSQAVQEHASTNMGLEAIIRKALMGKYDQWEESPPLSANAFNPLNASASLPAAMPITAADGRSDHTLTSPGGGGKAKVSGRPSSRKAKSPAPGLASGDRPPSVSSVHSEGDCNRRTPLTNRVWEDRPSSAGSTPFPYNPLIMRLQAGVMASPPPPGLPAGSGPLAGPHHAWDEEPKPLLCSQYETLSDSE
Chain of Histone deacetylase 1 (Q13547 whole entry, the tested form may be a part): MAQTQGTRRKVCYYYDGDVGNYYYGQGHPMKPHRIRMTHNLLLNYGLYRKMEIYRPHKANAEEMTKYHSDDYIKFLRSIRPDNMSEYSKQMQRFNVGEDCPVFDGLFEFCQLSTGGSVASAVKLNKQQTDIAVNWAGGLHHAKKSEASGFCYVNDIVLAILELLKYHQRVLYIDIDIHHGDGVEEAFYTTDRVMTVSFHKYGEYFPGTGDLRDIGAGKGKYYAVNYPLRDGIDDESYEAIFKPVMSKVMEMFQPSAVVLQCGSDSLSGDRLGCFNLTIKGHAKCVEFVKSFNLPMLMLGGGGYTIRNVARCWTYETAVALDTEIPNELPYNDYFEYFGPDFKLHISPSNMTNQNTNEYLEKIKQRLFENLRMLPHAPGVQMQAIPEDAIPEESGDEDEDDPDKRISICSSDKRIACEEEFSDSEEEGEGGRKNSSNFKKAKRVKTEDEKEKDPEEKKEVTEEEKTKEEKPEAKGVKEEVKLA
T2 sequence (O09106 whole entry, looked up, one chain of several, the tested form may be a part): as the sequence (Q13547 whole entry, the tested form may be a part) above, with R8K, D399E, E424D counted along it
Chain of Histone deacetylase 2 (Q92769 whole entry): as the sequence (P70288 whole entry, looked up, one chain of several) above, with A289V, P477T, A480T counted along it
Chain of Protein cereblon/Histone deacetylase 3 (Homo sapiens) (O15379 whole entry, looked up): as the sequence (O15379 whole entry, the tested form may be a part) above
Chain of Protein cereblon/Histone deacetylase 3 (Homo sapiens) (Q96SW2 whole entry, looked up): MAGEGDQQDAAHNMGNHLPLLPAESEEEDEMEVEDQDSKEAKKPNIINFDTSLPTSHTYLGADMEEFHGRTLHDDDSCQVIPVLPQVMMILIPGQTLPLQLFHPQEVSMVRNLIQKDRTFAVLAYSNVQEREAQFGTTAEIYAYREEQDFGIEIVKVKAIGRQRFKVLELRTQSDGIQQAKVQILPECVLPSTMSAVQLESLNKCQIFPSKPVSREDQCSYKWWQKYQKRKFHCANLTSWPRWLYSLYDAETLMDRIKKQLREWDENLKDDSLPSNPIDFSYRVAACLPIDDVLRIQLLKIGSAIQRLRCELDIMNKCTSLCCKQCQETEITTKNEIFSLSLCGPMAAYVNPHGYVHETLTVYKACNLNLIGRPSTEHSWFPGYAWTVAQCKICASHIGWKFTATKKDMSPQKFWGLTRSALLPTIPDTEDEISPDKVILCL

SMILES | IC50 (Histone deacetylase 1) [nM] | viability at 24 h [1] [%] | IC50 (Histone deacetylase 2) [nM] | Activity [3] | IC50 [4] [nM] | Activity [5] | Activity [15] | also measured
Nc1ccccc1NC(=O)c1ccc(NC(=O)CCCCCNc2cccc3c2C(=O)N(C2CCC(=O)NC2=O)C3=O)cc1 (stereo not given) | 220 | > 80 | 970 | inactive | 540 |  |  | Activity [2]: Active
Nc1ccccc1NC(=O)c1ccc(NC(=O)CCCNc2cccc3c2C(=O)N(C2CCC(=O)NC2=O)C3=O)cc1 (stereo not given) | 360 | > 80 | 1200 | inactive | 870 | Active |  | 
Nc1cc(F)ccc1NC(=O)c1ccc(NC(=O)CCCCNC(=O)CNc2cccc3c2C(=O)N(C2CCC(=O)NC2=O)C3=O)cc1 (stereo not given) | 3600 |  | 4200 |  | 1100 |  | Toxic | Activity [6]: inactive; Activity [7]: inactive; Activity [8]: inactive; Activity (RAW264.7 [9]): inactive; Activity [10]: inactive; Activity [11]: Active; Activity [12]: Active; DC50 [13]: 320 nM; Activity [14]: inactive
Nc1cccc2c1C(=O)N(C1CCC(=O)NC1=O)C2=O (stereo not given) [POMALIDOMIDE] |  |  |  |  |  |  | Toxic | 
O=C1CCC(N2C(=O)c3ccccc3C2=O)C(=O)N1 (stereo not given) [THALIDOMIDE] |  |  |  |  |  |  | Toxic | 
Nc1cccc2c1CN(C1CCC(=O)NC1=O)C2=O (stereo not given) [LENALIDOMIDE] |  |  |  |  |  |  | Toxic | 
Nc1ccccc1NC(=O)c1ccc(NC(=O)CCCNC(=O)CNc2cccc3c2C(=O)N(C2CCC(=O)NC2=O)C3=O)cc1 (stereo not given) | 320 | > 80 | 1500 | inactive | 560 | inactive |  | 
Nc1ccccc1NC(=O)c1ccc(NC(=O)CCCCNC(=O)CNc2cccc3c2C(=O)N(C2CCC(=O)NC2=O)C3=O)cc1 (stereo not given) | 290 | > 80 | 620 | inactive | 520 | Active |  | Activity [16]: Active; Activity [17]: Active; Activity [18]: inactive; Activity [19]: Active
Nc1ccccc1NC(=O)c1ccc(NC(=O)CCCCNc2cccc3c2C(=O)N(C2CCC(=O)NC2=O)C3=O)cc1 (stereo not given) | 420 | > 80 | 1000 | inactive | 1000 |  |  | 
CC(=O)Nc1ccc(C(=O)Nc2ccccc2N)cc1 [TACEDINALINE] |  |  |  |  |  |  |  | Activity (RAW264.7 [20]): 30%
